The values that follow come from ChEMBL document CHEMBL3352487, “Synthesis, antibacterial activity, and biological evaluation of formyl hydroxyamino derivatives as novel potent peptide deformylase inhibitors against drug-resistant bacteria” (Eur J Med Chem, 2014).

A word on the Cmax: it is the peak of the concentration-time curve. The term MRT last denotes the average time that molecules of a dose stay in the body. By half-life is commonly meant the time in which the quantity being followed falls by half. Lower therefore signals rapid decline. Broadly, the inhibition is the drop in the measured response relative to a control, in per cent. Lower therefore signals a weak effect. What is called AUC(0-inf) is total exposure, with the tail of the curve extrapolated. Low readings indicate less exposure, high ones more exposure. For orientation: AUC(0-t) means the area under the concentration-time curve up to a stated or last time point. A low value points to low exposure. What is called bioavailability is the share of a dose that reaches the circulation, judged against a reference dose that is usually intravenous. High values mean good availability, low ones poor availability. For orientation: clearance means the rate of elimination divided by the concentration. Read a low clearance as a low capacity for elimination. For orientation: Tmax means the time from dosing to the highest level.

A short description of data set [1]: Stability of the compound in artificial gastric juice measured every 2 hrs for 12 hrs by HPLC analysis. To be noted: simulated gi fluid. It is filed as ADME.
The subject of data set [2] is Escherichia coli. In words: Antimicrobial activity against Escherichia coli isolate 1 after 24 hrs by broth microdilution method. The format is functional. Particulars: isolate 1, 24 h. In a few lines:
(§1)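 Broth microdilution following NCCLS M7-A4; ATCC strains and clinical isolates from a provincial hospital.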
In general terms: Dilution methods test growth across graded concentrations, often in twofold steps.

Data set [3] concerns Staphylococcus aureus. In words: Antimicrobial activity against methicillin-susceptible Staphylococcus aureus after 24 hrs by broth microdilution method. The format is functional. The method, boiled down:
as §1

Data set [4] in a line: Solubility of the compound in artificial intestinal juice measured every 2 hrs for 12 hrs by HPLC analysis. The format is physicochemical. To be noted: simulated gi fluid.
Data set [5] has as its system Staphylococcus epidermidis. In words: Antimicrobial activity against Staphylococcus epidermidis after 24 hrs by broth microdilution method. It is filed as functional. In a few lines:
as §1

In data set [6] the test system is Staphylococcus aureus. The data set can be described thus: Antimicrobial activity against Staphylococcus aureus after 24 hrs by broth microdilution method. The format is functional. In a few lines: as §1
In data set [7] the test system is Staphylococcus aureus. The data set can be described thus: Antimicrobial activity against methicillin-resistant Staphylococcus aureus after 24 hrs by broth microdilution method. It is filed as functional. In a few lines: (§2)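 Broth microdilution following NCCLS M7-A4, using ATCC strains and clinical isolates from a provincial hospital.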
Data set [8] concerns Escherichia coli. The data set can be described thus: Antimicrobial activity against Escherichia coli isolate 2 after 24 hrs by broth microdilution method. Particulars: isolate 2, 24 h. The format is functional. The method, boiled down:
as §1

A short description of data set [9]: Stability of the compound in artificial intestinal juice measured every 2 hrs for 12 hrs by HPLC analysis. To be noted: simulated gi fluid. The format is physicochemical.
The nature of data set [10]: Solubility of the compound in artificial gastric juice measured every 2 hrs for 12 hrs by HPLC analysis. To be noted: simulated gi fluid. It is filed as ADME.
Data set [11] in a line: Drug recovery in CD1 mouse plasma at 2 uM by equilibrium dialysis. The format is ADME, cell-free. Particulars: read-out: Drug recovery. In a few lines:
(§3)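 Pooled CD-1 mouse plasma spiked to 2 µM final, equilibrium dialysis in triplicate against 100 mM PBS pH 7.4, 4 h at 37 °C with rotation; matrix-matched samples acetonitrile-precipitated, LC-MS/MS with internal standards. Unbound = free/total ×100; recovery = (free+total)/pre-dialysis ×100.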
A general note: In equilibrium dialysis only unbound substance equilibrates across the membrane.

Data set [12] in a line: Protein binding in CD1 mouse plasma at 2 uM by equilibrium dialysis. The format is ADME, cell-free. To be noted: read-out: PPB (converted).
Data set [13] in a line: Fraction unbound in CD1 mouse plasma at 2 uM by equilibrium dialysis. It is filed as ADME, cell-free. The method, boiled down:
as §3

Data set [14] in a line: Cmax in Sprague-Dawley rat at 25 mg/kg, po. Also noted: dose 25 mg/kg, route oral. Particulars: in vivo. The format is ADME, organism-based.
Data set [15] in a line: Mean residence time (0 to t) in Sprague-Dawley rat at 5 mg/kg, iv. The format is ADME, organism-based. Also noted: dose 5 mg/kg, route intravenous. Particulars: in vivo.
Data set [16] in a line: Half life in Sprague-Dawley rat at 25 mg/kg, po. It is filed as ADME, organism-based. Also noted: dose 25 mg/kg, route oral. To be noted: in vivo.
In data set [17] the test system is Haemophilus influenzae. The data set can be described thus: Antimicrobial activity against AcrA-deficient Haemophilus influenzae H128 after 24 hrs by broth microdilution method. The format is functional. Particulars: H128, 24 h. The method, boiled down: as §1
Data set [18] concerns Staphylococcus aureus. In words: Antimicrobial activity against Staphylococcus aureus WCUH29 after 24 hrs by broth microdilution method. It is filed as functional. To be noted: WCUH29, 24 h. The method, boiled down:
as §1

Data set [19] deals with Enterococcus faecalis. The data set can be described thus: Antimicrobial activity against Enterococcus faecalis Isolate 1 after 24 hrs by broth microdilution method. It is filed as functional. To be noted: Isolate 1, 24 h. The method, boiled down: as §1
For data set [20], the system named is Streptococcus pyogenes. The data set can be described thus: Antimicrobial activity against Streptococcus pyogenes 1308007P after 24 hrs by broth microdilution method. The format is functional. The method, boiled down: as §1
Data set [21] deals with Streptococcus pneumoniae. In words: Antimicrobial activity against Streptococcus pneumoniae ERY2 after 24 hrs by broth microdilution method. It is filed as functional. To be noted: ERY2, 24 h. In a few lines:
as §1

A short description of data set [22]: Volume of distribution at steady state in Sprague-Dawley rat at 5 mg/kg, iv. It is filed as ADME, organism-based. Also noted: dose 5 mg/kg, route intravenous. Particulars: in vivo, read-out: Vdss.
Data set [23] concerns Escherichia coli. In words: Antimicrobial activity against Escherichia coli isolate 3 after 24 hrs by broth microdilution method. It is filed as functional. Particulars: isolate 3, 24 h. The method, boiled down: as §1
Data set [24] deals with T1, hERG (KCNH2) (Homo sapiens, UniProt Q12809). The data set can be described thus: Inhibition of human ERG at 1 uM.
Data set [25] concerns Streptococcus pneumoniae. The data set can be described thus: Antimicrobial activity against Streptococcus pneumoniae N1387 after 24 hrs by broth microdilution method. It is filed as functional. Particulars: N1387, 24 h. The method, boiled down: as §1
Data set [26] is described as follows: AUC (0 to infinity) in Sprague-Dawley rat at 25 mg/kg, po. It is filed as ADME, organism-based. To be noted: plasma. Also noted: dose 25 mg/kg, route oral, time infinity.
Data set [27] has as its system Streptococcus pyogenes. In words: Antimicrobial activity against Streptococcus pyogenes 1307006P after 24 hrs by broth microdilution method. The format is functional. In a few lines:
as §1

Data set [28] in a line: AUC (0 to infinity) in Sprague-Dawley rat at 5 mg/kg, iv. It is filed as ADME, organism-based. Also noted: time infinity, dose 5 mg/kg, route intravenous. Particulars: plasma.
The test system of data set [29] is Streptococcus pneumoniae. In words: Antimicrobial activity against Streptococcus pneumoniae 1629 after 24 hrs by broth microdilution method. Particulars: Streptococcus pneumoniae, 1629, 24 h. It is filed as functional. The method, boiled down: as §1
A short description of data set [30]: AUC (0 to t) in Sprague-Dawley rat at 25 mg/kg, po. The format is ADME, organism-based. Also noted: dose 25 mg/kg, route oral. Particulars: plasma.
Data set [31] deals with Haemophilus influenzae. The data set can be described thus: Antimicrobial activity against Haemophilus influenzae H128 after 24 hrs by broth microdilution method. The format is functional. Particulars: H128, 24 h. The method, boiled down: as §1
Data set [32] concerns Haemophilus influenzae. In words: Antimicrobial activity against Haemophilus influenzae Q1 after 24 hrs by broth microdilution method. The format is functional. To be noted: Q1, 24 h. The method, boiled down:
as §1

Data set [33] concerns Enterococcus faecium. The data set can be described thus: Antimicrobial activity against Enterococcus faecium X7501 after 24 hrs by broth microdilution method. The format is functional. To be noted: X7501, 24 h. In a few lines:
as §1

Data set [34] in a line: AUC (0 to t) in Sprague-Dawley rat at 5 mg/kg, iv. To be noted: plasma. Also noted: dose 5 mg/kg, route intravenous. The format is ADME, organism-based.
Data set [35] in a line: Oral bioavailability in Sprague-Dawley rat at 25 mg/kg. It is filed as ADME, organism-based. Particulars: in vivo.
Data set [36] deals with Moraxella catarrhalis. In words: Antimicrobial activity against Moraxella catarrhalis 1502 after 24 hrs by broth microdilution method. The format is functional. Particulars: Moraxella catarrhalis, 1502, 24 h. The method, boiled down:
as §1

The nature of data set [37]: Half life in Sprague-Dawley rat at 5 mg/kg, iv. Also noted: dose 5 mg/kg, route intravenous. To be noted: in vivo. It is filed as ADME, organism-based.
Data set [38] in a line: Mean residence time (0 to t) in Sprague-Dawley rat at 25 mg/kg, po. The format is ADME, organism-based. Also noted: dose 25 mg/kg, route oral. To be noted: in vivo.
A short description of data set [39]: Clearance in Sprague-Dawley rat at 5 mg/kg, iv. The format is ADME, organism-based. Also noted: dose 5 mg/kg, route intravenous. Particulars: in vivo.
Data set [40] has as its target T1, hERG (KCNH2). The data set can be described thus: Inhibition of human ERG at 10 uM.
Data set [41] in a line: Tmax in Sprague-Dawley rat at 25 mg/kg, po. To be noted: in vivo. It is filed as ADME, organism-based. Also noted: dose 25 mg/kg, route oral.
The subject of data set [42] is Staphylococcus aureus. In words: Antimicrobial activity against Staphylococcus aureus OXFORD after 24 hrs by broth microdilution method. The format is functional. The method, boiled down: as §2

≈ marks a conversion by molar mass, not a printed value.

T1 sequence (Q12809 whole entry): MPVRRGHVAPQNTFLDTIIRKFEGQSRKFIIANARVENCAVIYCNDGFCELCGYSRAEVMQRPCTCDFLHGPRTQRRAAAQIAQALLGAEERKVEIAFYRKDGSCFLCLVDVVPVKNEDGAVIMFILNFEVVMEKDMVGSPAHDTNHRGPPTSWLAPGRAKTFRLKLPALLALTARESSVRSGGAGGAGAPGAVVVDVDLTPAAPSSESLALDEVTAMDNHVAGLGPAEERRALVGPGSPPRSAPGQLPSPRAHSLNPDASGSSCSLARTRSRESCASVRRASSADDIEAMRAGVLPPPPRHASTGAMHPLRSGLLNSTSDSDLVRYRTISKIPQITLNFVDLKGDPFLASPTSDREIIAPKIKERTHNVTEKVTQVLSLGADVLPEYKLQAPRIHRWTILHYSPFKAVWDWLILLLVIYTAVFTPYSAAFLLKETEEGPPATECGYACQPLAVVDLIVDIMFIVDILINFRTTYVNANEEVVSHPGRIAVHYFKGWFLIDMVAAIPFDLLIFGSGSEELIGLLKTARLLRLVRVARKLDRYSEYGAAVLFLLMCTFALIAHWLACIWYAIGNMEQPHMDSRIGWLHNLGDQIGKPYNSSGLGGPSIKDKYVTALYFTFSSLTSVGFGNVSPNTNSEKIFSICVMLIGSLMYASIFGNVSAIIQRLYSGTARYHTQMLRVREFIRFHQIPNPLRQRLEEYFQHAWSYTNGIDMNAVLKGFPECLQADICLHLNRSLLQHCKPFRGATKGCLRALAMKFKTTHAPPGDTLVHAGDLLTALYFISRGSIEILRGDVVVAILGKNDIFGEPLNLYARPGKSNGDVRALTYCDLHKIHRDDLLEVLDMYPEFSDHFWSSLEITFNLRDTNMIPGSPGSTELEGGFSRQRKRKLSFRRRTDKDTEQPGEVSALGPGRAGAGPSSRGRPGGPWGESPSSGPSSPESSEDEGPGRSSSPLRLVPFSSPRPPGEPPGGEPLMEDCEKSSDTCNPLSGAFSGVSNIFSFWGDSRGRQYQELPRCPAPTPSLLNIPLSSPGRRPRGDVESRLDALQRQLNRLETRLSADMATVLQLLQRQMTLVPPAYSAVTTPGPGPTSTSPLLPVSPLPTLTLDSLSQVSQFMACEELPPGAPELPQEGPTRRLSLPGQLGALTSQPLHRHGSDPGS

As for `CCCC[C@H](CN(O)C=O)C(=O)N1CC=C[C@H]1C(=O)Nc1ccc(F)cn1`, the Stability entry in data set [1] and in data set [9] was “Stable” in each case. The MIC in [2] was over 64 µg/mL; in data set [3], 1 µg/mL (≈ 2.64 µM); in [5], 0.5 µg/mL (≈ 1.32 µM); in data set [6], 0.5 µg/mL (≈ 1.32 µM); in data set [7], 0.25 µg/mL (≈ 0.661 µM); in data set [8], 64 µg/mL (≈ 169 µM). For the same compound, the solubility result in [4] and in data set [10] was “soluble” throughout.

As for `CC(=O)CC(c1ccccc1)c1c(O)c2ccccc2oc1=O` (stereo not drawn) [WARFARIN], in data set [11], the recovery at 2 µM is 104%. In addition, the fraction unbound at 2 µM in data set [12] and in [13] was 0.059 in each case.

Take `Cc1cnc(NC(=O)[C@@H]2C=CCN2C(=O)[C@H](CC2CCCC2)CN(O)C=O)s1`: the highest level in [14] (Cmax) was 4560 ng/mL. The values for the MRT last in [15] and in data set [38] were 1.24 h and 3.39 h, respectively. In addition, the half-life in [16] is 3.31 h; in [37], 2.68 h. In addition, the MIC was at most 0.06 µg/mL in data set [17]; at most 0.06 µg/mL in data set [18]; 2 µg/mL (≈ 4.92 µM) in data set [19]; 0.5 µg/mL (≈ 1.23 µM) in data set [20]; 16 µg/mL (≈ 39.4 µM) in data set [2]; 0.5 µg/mL (≈ 1.23 µM) in data set [21]. Moreover, the MIC was found to be 32 µg/mL (≈ 78.7 µM) in data set [23]; 0.25 µg/mL (≈ 0.615 µM) in [3]; 0.25 µg/mL (≈ 0.615 µM) in [25]; 0.0625 µg/mL (≈ 0.154 µM) in data set [5]; 0.25 µg/mL (≈ 0.615 µM) in data set [27]; 0.0312 µg/mL (≈ 0.0769 µM) in data set [6]. Moreover, the MIC in [7] was determined as 0.125 µg/mL (≈ 0.307 µM); in [29], 0.5 µg/mL (≈ 1.23 µM); in data set [31] it was 2 µg/mL (≈ 4.92 µM); in data set [32] it was 2 µg/mL (≈ 4.92 µM); in data set [33], 0.5 µg/mL (≈ 1.23 µM); in data set [8], 16 µg/mL (≈ 39.4 µM). Also, the MIC is at most 0.06 µg/mL in data set [36] and 0.25 µg/mL (≈ 0.615 µM) in data set [42]. Besides, the Vd in [22] is 1.37 L/kg. The compound also gave an inhibition at 1 µM in [24] of 5.38%. Besides, the AUC(0-inf) in data set [26] amounted to 12300 ng·h/mL; in [28], 4700 ng·h/mL. Also, the AUC(0-t) in data set [30] turned out to be 12200 ng·h/mL; in data set [34], 4700 ng·h/mL. In data set [35], the bioavailability worked out at 52.3%. The same compound gave a clearance in data set [39] of 18.6 mL/min/kg. In [40], 10 µM produced 15.9% inhibition. In addition, the time to peak (Tmax) in data set [41] stood at 0.625 h.
